ChEMBL document CHEMBL1165965, “Synthesis and structure-activity relationships of 1,2,3,4-tetrahydropyrido[2,3-b]pyrazines as potent and selective inhibitors of the anaplastic lymphoma kinase” (Bioorg Med Chem, 2010)

Experiments:
[1] = biological target: T1, Tyrosine-protein kinase Mer (Homo sapiens) (UniProt Q12866); experiment: Inhibition of MERTK at 1 uM
T1 sequence (whole entry): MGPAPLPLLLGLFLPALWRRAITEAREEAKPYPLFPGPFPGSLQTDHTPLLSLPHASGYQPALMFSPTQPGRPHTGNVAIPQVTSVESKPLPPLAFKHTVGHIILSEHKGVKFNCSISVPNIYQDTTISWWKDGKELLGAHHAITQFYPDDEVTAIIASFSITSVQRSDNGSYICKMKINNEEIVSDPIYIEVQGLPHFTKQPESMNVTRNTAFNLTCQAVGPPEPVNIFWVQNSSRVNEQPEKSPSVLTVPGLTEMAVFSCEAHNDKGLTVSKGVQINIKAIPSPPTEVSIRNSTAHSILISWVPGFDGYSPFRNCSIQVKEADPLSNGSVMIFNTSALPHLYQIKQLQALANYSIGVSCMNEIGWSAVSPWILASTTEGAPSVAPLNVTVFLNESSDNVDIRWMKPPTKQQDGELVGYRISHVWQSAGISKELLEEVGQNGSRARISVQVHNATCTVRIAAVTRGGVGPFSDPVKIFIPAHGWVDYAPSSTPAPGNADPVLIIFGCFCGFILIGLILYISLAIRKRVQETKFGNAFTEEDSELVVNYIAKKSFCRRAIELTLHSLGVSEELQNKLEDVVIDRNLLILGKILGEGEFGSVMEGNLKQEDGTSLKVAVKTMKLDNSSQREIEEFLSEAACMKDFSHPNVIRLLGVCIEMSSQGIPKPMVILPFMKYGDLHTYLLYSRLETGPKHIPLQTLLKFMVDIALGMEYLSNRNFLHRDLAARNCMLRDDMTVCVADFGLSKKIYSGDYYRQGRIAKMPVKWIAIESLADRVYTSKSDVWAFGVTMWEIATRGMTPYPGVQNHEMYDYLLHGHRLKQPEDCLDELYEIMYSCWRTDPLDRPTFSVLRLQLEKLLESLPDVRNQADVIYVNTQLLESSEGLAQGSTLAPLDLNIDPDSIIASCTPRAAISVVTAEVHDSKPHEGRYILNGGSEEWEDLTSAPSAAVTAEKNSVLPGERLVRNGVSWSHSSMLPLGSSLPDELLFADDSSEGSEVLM
In short: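 Kinase-panel screen using KINOMEscan technology, with 250–400 kinases per panel. Each compound was tested at a single concentration, and inhibition of each kinase was recorded. Selectivity was summarised as S(90), the fraction of kinases inhibited by more than 90%.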

[2] = biological target: Calcium/calmodulin-dependent protein kinase type II subunit delta (Homo sapiens) (UniProt Q13557); experiment: Inhibition of CAMK2D at 1 uM
In short: (§1)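 Ambit KINOMEscan screen at a single concentration across a 250–400 kinase panel, recorded as percent inhibition. Selectivity was expressed as S(90), the fraction of kinases inhibited >90%.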

[3] = biological target: Tyrosine-protein kinase receptor Tie-1 (Homo sapiens) (UniProt P35590); experiment: Inhibition of TIE1 at 1 uM
Tyrosine-protein kinase receptor Tie-1 (Homo sapiens), sequence (P35590 whole entry): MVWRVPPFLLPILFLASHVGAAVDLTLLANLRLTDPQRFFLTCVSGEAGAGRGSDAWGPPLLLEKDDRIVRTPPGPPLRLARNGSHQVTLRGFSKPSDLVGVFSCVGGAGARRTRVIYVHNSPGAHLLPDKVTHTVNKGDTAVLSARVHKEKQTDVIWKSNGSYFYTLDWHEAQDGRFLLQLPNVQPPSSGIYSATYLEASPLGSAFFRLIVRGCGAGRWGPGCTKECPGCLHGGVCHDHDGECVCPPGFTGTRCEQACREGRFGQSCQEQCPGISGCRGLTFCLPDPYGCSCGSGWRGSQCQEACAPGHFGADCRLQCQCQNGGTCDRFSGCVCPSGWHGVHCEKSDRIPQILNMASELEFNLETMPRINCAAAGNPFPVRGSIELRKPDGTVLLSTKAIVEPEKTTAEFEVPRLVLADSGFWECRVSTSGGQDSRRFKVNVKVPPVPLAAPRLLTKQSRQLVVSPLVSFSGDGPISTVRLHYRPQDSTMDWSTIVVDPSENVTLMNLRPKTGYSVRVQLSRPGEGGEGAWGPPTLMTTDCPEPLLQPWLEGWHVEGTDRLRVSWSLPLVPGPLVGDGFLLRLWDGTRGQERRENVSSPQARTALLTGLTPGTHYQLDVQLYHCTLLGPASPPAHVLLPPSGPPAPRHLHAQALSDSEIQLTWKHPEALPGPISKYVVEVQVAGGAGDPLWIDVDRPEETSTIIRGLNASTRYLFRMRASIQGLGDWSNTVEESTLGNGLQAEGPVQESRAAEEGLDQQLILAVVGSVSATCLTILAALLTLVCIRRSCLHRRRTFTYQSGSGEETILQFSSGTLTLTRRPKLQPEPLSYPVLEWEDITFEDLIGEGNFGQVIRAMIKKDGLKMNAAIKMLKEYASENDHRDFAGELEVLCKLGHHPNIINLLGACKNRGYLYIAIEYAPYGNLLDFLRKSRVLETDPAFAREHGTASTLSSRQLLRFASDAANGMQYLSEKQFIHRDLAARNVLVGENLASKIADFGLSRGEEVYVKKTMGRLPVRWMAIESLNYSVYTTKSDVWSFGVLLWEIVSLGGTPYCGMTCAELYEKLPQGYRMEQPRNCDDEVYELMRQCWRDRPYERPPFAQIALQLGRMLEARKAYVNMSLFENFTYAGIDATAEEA

[4] = biological target: Tyrosine-protein kinase Fer (Homo sapiens) (UniProt P16591); experiment: Inhibition of FER at 1 uM
Tyrosine-protein kinase Fer (Homo sapiens), sequence (P16591 whole entry, looked up): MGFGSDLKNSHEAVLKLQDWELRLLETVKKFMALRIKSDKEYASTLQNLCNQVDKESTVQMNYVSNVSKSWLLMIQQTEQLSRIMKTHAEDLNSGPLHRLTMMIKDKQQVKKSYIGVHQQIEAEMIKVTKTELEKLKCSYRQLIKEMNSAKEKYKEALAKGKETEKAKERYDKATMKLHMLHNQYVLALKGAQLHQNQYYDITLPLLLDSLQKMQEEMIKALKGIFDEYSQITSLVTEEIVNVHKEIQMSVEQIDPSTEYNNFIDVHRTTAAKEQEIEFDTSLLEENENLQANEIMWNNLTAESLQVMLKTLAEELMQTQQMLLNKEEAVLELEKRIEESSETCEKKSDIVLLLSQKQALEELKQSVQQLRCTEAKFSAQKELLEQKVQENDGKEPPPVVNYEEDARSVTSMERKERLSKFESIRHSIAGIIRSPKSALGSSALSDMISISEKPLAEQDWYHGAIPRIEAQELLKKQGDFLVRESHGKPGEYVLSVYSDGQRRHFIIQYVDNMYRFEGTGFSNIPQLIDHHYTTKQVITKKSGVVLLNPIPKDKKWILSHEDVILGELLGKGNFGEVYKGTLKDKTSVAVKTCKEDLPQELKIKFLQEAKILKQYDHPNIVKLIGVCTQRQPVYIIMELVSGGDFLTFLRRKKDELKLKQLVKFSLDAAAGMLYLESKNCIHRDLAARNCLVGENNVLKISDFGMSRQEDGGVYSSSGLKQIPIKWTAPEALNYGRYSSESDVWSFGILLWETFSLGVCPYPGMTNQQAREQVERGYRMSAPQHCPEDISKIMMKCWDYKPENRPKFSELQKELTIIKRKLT
In short: (§2)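 Single-concentration screen using Ambit Bioscience KINOMEscan technology across a panel of 250–400 kinases. Per-kinase inhibition from this screen was summarized as S(90), the fraction of kinases inhibited by more than 90%.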

[5] = system: Epidermal growth factor receptor (Homo sapiens), P00533 [L861Q]; experiment: Inhibition of EGFR L861Q mutant at 1 uM; format: protein assay; in short: as §2
[6] = biological target: Mitogen-activated protein kinase 4 (Homo sapiens) (UniProt P31152); experiment: Inhibition of ERK4 at 1 uM
Mitogen-activated protein kinase 4 (Homo sapiens), sequence (P31152 whole entry): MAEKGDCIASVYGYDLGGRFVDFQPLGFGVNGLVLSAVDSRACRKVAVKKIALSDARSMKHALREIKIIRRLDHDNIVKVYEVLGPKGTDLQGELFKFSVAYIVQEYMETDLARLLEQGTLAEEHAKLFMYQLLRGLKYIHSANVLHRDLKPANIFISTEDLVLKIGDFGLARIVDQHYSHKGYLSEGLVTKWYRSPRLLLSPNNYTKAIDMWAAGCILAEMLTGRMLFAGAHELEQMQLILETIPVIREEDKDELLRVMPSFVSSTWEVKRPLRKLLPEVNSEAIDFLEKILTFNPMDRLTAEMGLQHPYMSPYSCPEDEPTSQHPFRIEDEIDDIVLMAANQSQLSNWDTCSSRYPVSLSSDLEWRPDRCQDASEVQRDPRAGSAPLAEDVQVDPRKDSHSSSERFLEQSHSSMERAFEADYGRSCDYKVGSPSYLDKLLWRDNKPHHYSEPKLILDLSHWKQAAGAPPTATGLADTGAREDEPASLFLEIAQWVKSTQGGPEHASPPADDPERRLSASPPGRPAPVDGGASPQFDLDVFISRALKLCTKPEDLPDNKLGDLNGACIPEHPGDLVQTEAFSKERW

[7] = biological target: Activated CDC42 kinase 1 (Homo sapiens) (UniProt Q07912); experiment: Inhibition of TNK2 at 1 uM
In short: (§3)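 Single-concentration screen on the Ambit KINOMEscan platform, run against a panel of 250–400 kinases. Per-kinase inhibition was also summarized as S(90), the fraction of kinases inhibited by more than 90%.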

[8] = biological target: T2, NUAK family SNF1-like kinase 1 (Homo sapiens) (UniProt O60285); experiment: Inhibition of ARK5 at 1 uM
T2 sequence (whole entry): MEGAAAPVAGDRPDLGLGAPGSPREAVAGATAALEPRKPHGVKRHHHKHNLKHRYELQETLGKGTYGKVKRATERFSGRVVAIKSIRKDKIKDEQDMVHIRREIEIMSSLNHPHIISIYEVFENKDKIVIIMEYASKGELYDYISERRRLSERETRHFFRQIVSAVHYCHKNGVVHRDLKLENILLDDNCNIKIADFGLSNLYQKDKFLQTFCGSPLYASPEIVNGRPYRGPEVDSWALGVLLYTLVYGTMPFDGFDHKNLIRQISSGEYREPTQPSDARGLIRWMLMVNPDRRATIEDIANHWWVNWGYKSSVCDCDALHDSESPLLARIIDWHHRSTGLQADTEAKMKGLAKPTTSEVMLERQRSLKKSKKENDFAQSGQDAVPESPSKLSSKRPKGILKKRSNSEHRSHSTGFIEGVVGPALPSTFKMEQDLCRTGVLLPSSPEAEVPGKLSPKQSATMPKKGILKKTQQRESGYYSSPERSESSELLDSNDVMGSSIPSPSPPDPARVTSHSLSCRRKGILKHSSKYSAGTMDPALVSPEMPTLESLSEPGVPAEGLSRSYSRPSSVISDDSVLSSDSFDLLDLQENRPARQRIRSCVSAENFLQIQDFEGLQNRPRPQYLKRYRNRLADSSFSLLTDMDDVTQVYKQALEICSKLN

[9] = biological target: AP2-associated protein kinase 1 (Homo sapiens) (UniProt Q2M2I8); experiment: Inhibition of AAK1 at 1 uM; in short: as §1
AP2-associated protein kinase 1 (Homo sapiens), sequence (Q2M2I8 whole entry, looked up, the tested form may be a part): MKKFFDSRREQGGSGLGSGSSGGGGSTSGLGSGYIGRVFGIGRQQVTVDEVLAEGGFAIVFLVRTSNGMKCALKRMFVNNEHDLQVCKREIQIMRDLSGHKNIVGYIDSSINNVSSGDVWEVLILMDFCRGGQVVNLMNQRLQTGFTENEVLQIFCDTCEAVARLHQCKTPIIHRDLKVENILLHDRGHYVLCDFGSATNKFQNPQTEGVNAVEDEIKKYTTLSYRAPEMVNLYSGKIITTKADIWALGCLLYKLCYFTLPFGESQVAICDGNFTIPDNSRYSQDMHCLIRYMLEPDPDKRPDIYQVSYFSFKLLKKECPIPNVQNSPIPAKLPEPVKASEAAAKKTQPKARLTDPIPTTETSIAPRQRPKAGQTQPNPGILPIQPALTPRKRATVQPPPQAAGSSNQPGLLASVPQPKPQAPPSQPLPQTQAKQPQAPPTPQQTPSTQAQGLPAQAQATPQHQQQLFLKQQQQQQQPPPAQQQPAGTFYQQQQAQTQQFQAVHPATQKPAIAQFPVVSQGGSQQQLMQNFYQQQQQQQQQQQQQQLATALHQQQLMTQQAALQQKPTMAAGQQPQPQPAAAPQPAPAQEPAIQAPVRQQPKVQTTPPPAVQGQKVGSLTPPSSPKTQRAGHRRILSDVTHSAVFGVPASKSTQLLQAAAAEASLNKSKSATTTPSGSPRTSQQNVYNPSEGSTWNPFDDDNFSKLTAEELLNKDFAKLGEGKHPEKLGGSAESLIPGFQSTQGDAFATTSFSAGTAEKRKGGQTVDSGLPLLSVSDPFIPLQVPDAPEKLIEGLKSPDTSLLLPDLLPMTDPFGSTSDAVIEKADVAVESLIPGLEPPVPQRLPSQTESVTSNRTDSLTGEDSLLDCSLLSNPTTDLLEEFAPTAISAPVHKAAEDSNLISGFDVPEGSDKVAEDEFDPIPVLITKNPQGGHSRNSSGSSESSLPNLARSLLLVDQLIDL

[10] = biological target: LIM domain kinase 1 (Homo sapiens) (UniProt P53667); experiment: Inhibition of LIMK1 at 1 uM; in short: as §3
LIM domain kinase 1 (Homo sapiens), sequence (P53667 whole entry, looked up, the tested form may be a part): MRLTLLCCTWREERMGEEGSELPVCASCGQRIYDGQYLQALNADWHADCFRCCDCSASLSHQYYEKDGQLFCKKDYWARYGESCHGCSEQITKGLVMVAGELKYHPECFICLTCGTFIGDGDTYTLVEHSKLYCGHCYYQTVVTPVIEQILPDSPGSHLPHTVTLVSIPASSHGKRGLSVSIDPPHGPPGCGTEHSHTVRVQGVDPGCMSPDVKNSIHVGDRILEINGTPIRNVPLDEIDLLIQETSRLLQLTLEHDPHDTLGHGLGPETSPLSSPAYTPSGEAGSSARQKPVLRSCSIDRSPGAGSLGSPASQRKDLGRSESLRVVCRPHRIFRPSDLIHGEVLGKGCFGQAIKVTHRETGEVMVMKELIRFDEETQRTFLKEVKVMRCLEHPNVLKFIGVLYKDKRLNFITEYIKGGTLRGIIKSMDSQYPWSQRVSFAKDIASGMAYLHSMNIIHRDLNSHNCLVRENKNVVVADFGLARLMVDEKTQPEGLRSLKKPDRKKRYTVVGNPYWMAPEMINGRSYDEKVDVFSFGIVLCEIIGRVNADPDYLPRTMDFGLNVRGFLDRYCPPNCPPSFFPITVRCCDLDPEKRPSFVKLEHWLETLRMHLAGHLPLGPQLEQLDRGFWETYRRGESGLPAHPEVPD

[11] = biological target: T3, Cyclin-dependent kinase-like 2 (Homo sapiens) (UniProt Q92772); experiment: Inhibition of CDKL2 at 1 uM
T3 sequence (whole entry): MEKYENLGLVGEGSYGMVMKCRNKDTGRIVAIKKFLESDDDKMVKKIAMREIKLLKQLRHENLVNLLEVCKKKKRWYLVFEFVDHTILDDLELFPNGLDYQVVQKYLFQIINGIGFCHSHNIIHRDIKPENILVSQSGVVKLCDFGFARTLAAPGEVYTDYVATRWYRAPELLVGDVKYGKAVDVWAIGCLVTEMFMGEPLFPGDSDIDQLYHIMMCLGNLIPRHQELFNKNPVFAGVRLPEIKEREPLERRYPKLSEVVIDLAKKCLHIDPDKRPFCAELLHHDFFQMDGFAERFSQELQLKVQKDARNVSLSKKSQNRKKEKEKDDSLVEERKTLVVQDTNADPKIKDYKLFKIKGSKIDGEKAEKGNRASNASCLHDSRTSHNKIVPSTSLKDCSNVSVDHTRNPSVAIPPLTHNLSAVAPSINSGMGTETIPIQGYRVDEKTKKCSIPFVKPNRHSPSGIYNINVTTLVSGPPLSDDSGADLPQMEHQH

[12] = biological target: Serine/threonine-protein kinase N1 (Homo sapiens) (UniProt Q16512); experiment: Inhibition of PKN1 at 1 uM
Serine/threonine-protein kinase N1 (Homo sapiens), sequence (Q16512 2-942 limits assumed): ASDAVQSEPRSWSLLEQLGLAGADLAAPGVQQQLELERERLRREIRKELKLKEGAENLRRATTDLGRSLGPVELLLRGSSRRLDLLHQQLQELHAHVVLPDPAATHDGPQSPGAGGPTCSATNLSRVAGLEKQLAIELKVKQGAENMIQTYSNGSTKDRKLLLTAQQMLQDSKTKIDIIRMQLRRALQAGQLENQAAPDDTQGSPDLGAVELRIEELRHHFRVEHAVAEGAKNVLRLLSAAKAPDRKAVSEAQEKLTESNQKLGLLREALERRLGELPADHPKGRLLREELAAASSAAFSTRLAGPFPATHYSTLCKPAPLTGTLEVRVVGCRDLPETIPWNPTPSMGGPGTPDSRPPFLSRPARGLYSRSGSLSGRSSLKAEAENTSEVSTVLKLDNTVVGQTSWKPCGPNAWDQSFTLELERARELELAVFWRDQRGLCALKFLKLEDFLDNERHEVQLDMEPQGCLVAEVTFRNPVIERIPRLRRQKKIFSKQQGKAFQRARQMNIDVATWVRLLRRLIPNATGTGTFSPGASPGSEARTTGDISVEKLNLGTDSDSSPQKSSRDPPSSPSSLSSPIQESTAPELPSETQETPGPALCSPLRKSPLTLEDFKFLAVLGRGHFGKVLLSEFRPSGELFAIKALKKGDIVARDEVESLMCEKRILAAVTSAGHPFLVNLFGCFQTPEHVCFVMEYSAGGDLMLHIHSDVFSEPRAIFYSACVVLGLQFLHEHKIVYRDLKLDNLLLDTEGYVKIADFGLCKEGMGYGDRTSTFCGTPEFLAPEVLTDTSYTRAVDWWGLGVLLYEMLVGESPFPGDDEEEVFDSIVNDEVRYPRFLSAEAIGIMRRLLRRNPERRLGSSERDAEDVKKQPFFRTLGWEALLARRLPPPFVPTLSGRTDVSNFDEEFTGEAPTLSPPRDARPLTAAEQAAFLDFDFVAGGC

inhibition [1]	inhibition [2]	inhibition [3]	inhibition [4]	inhibition [5]	inhibition [6]	inhibition [7]	inhibition [8]	inhibition [9]	inhibition [10]	inhibition [11]	inhibition [12]	Compound
< 50%	< 50%		< 50%	< 50%		97.4%		< 50%	< 50%			O=C(O)c1ccc(-c2cnc3c(c2)N(Cc2cc(Cl)ccc2C(F)(F)F)CCN3)cc1
< 50%	< 50%		< 50%	< 50%		99.8%		< 50%	< 50%			O=C(c1ccc(-c2cnc3c(c2)N(Cc2cc(Cl)ccc2C(F)(F)F)CCN3)cc1)N1CCC(N2CCCC2)CC1
< 50%	< 50%		< 50%	< 50%		97.2%		< 50%	< 50%			COC1CCN(C(=O)c2ccc(-c3cnc4c(c3)N(Cc3cc(Cl)ccc3C(F)(F)F)CCN4)cc2)CC1
< 50%	< 50%	< 50%	< 50%	< 50%	< 50%	99%	90%	< 50%	< 50%	< 50%	< 50%	CC(=O)N1CCN(c2cc(-c3cnc4c(c3)N(Cc3cc(Cl)ccc3C(F)(F)F)CCN4)ccn2)CC1
< 50%	< 50%		< 50%	< 50%		93.2%		< 50%	< 50%			O=C(c1ccc(-c2cnc3c(c2)N(Cc2cc(Cl)ccc2C(F)(F)F)CCN3)cc1)N1CCCCC1

The next lines start with the compound.

Compound	inhibition [1]	inhibition [2]	inhibition [3]	inhibition [4]	inhibition [5]	inhibition [6]	inhibition [7]	inhibition [8]	inhibition [9]	inhibition [10]	inhibition [11]	inhibition [12]
CN1CCN(c2ccc(-c3cnc4c(c3)N(Cc3cc(Cl)ccc3C(F)(F)F)CCN4)cn2)CC1	< 50%	< 50%	< 50%	< 50%	< 50%	< 50%	98%	92%	< 50%	< 50%	< 50%	< 50%
FC(F)(F)c1ccc(Cl)cc1CN1CCNc2ncc(-c3ccnc(N4CCNCC4)c3)cc21	< 50%	< 50%	81%	97%	< 50%	< 50%	99%	88%	< 50%	< 50%	< 50%	82%
CN1CCN(c2ccc(-c3cnc4c(c3)N(Cc3cc(F)ccc3F)CCN4)cn2)CC1	< 50%	< 50%	< 50%	< 50%	< 50%	< 50%	79%	96%	< 50%	< 50%	< 50%	< 50%
CN1CCN(c2ccc(-c3cnc4c(c3)N(Cc3c(F)ccc(F)c3Cl)CCN4)cn2)CC1	< 50%	< 50%	< 50%	< 50%	< 50%	< 50%	85%	92%	< 50%	< 50%	< 50%	< 50%
CN1CCN(c2ccc(-c3cnc4c(c3)N(Cc3cc(Cl)ccc3Cl)CCN4)cn2)CC1	< 50%	< 50%	< 50%	< 50%	< 50%	< 50%	88%	94%	< 50%	< 50%	< 50%	< 50%
